36 sequences from the EternaBench riboswitch data can be followed below.

The subject of this data set is MS2 coat protein. The data set is described as follows: apparent Kd, MS2 coat protein; higher = weaker binding; RNA-MaP array; FMN 200 µM where present. The essentials:
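On Illumina sequencing-chip clusters, designs were transcribed by stalled E. coli RNA polymerase and titrated with SNAP-549-labelled MS2 coat protein (0.7 or 1.5 nM, doubling to 3 µM), without and then with constant ligand, in 100 mM Tris-HCl pH 7.5, 80 mM KCl, 4 mM MgCl2, BSA, DTT, yeast tRNA and Tween-20. Apparent Kd is the median of filtered per-cluster curve fits to green signal normalised to red-channel RNA signal and control-cluster median Fmax.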

The mark [1] stands for this setting: designed as: ON switch for flavin mononucleotide, no ligand.
Setting [2] is: ligand present: flavin mononucleotide, designed as: ON switch for flavin mononucleotide.
The mark [3] stands for this setting: designed as: OFF switch for flavin mononucleotide, no ligand.
[4] abbreviates: ligand present: flavin mononucleotide, designed as: OFF switch for flavin mononucleotide.

Usually apparent Kd stands for the concentration giving half-maximal binding under the conditions of the assay. Consider “UAAUAUAUACAAGGAUAUCAAUUAUAUACACAUCCUACAUGAGGAUCACCCAUGUUUUAUUUUUUUGAGAAGGUGUAUUGUCGG”, for which the “apparent Kd” value is 20.4 nM under setting [1] and 29.1 nM under setting [2].

Consider “AAGAUGUAAGGAUAUGCUGCUCGUCACUUGCGUGAUGAGUAGCAGAAGGUACAUGAGGAUCACCCAUGUAAAGA”, for which the “apparent Kd” value was 30.4 nM under setting [3] and 43.3 nM under setting [4].

As for “GUGAAACAUGAGGAUCACCCAUGUGAGGAUAUGUUUUAGUACUGCUGACAGUACAUCUAUAGAAGGCACAAAGG”, the “apparent Kd” value under setting [3] is 26.8 nM and the “apparent Kd” value under setting [4] is 29.9 nM.

As for “AGCUAGUACCGAGGAUAUACAUACAUGAGGAUCACCCAUGUAUACAUGAACAAUUGAGACUACAUGUAGAAGGCGGUACUAGCA”, the “apparent Kd” value worked out at 49.9 nM under setting [1] and 18.6 nM under setting [2].

As to “UUCAUCAAUGAAGGAUAUCUAUGUCCAACAUGAGGAUCACCCAUGUUGAGGAUCACCUAUGUAUAGGAGAAGGUUAAUAUAACU”, the “apparent Kd” value by setting is: under setting [1], 7.32 nM; under setting [2], 6.28 nM.

In the case of “AUCUAGUCAGGAUAUCGUACAAUAUGGAAAACAUAGAGGUACGAGAAGGGACAUGAGGAUCACCCAUGUAAAAC”, the “apparent Kd” value was determined as 36.2 nM under setting [3] and 38 nM under setting [4].

In the case of “AAGAAGUGAGGAUAUACAUGAACGAAAAAAAAAAAGAGCAUGUAGAAGGCACAUGAGGAUCACCCAUGUCAAAA”, the “apparent Kd” value under setting [3] was determined as 28.5 nM and the “apparent Kd” value under setting [4] amounted to 27.3 nM.

Consider “UUCCGGCGUGUAGGAUAUGGAUCCGAUUAGGAUCCAGAAGGACAUGAGGAUCACCCAUGUACAUGUAAACAGUCAUCACCGGAG”, for which the “apparent Kd” value was 7.36 nM under setting [3] and 11.4 nM under setting [4].

Turning to “GCUAUUGGCUAAGGAUAUGGAUACAUGAGGAUCACCCAUGUAUUUUUUGUGAUCAUAUAAAUGAUCCAGAAGGUAGCUGUUAGC”, the “apparent Kd” value reads like this: under setting [3], 21.9 nM; under setting [4], 62.1 nM.

As to “UGUCGGAGCAGAGGAUAUUACAUGAGGAUCACCCAUGUAUGAACCAAAAGCUGGAAACAGCAAUGUAAGAAGGCUGCUCCGACA”, the “apparent Kd” value runs as follows: under setting [3], 11.8 nM; under setting [4], 123 nM.

Take “GGUGCGUAUGUGAGGAUAUGCUGGUCCUUGGAUCAGCAGAAGGCACAUGAGGAUCACCCAUGUGGUGUCGUACG”: the “apparent Kd” value was determined as 68.9 nM under setting [3] and 516 nM under setting [4].

In the case of “GGAGAUACAUGAGGAUCACCCAUGUAGGAUAUCGGGUAUAUAUAUGGCGAAAGCCAUAUAUAUACCGAGAAGGGCGUACACACC”, the “apparent Kd” value came to 8.59 nM under setting [3] and 8.11 nM under setting [4].

Regarding “CGCACUUAGCGAGGAUAUGUAAAACAUGAGGAUCACCCAUGUGAUUUAGUAUCAAUUUUAAUGAAACAGAAGGCGCUUAGUGCG”, the “apparent Kd” value runs as follows: under setting [3], 8.26 nM; under setting [4], 8.91 nM.

For the sequence “UGUGCUGAAGGAUAUGCGUAAUGGCCGUGAGGCCUAGAUCUACAUGAGGAUCACCCAUGUAGAAGGUCAGUACU”, the “apparent Kd” value under setting [3] was determined as 17.4 nM and the “apparent Kd” value under setting [4] came to 18.9 nM.

For the sequence “GGUUGUGUGUAAGGAUAUGCAUCACUGAGAAAUUUAGUGAGGAAGAUCACAUGAGGAUCACCCAUGUAGAAGGUACACACGUGG”, the “apparent Kd” value by setting is: under setting [3], 10.7 nM; under setting [4], 50.1 nM.

On to “AAUAGUAAGUAGAAGGUAGUAAGUAUGUUAAUCUUGUUAACAUGAGGAUCACCCAUGUAGACUACUAAGGAUAUACAUCGAUAG”, for which the “apparent Kd” value is, setting by setting: under setting [3], 14.3 nM; under setting [4], 13.7 nM.

Regarding “AACCUAAAACAGAAGGCCAGCUACAUGAGGAUCACCCAUGUCGAAUCAUGGAGGAUAUGUUGUUAUUUACUCGCAGAUGAGUGC”, the “apparent Kd” value under setting [1] worked out at 28.1 nM and the “apparent Kd” value under setting [2] is 5.51 nM.

As for “AAAAAACAUGAGGAUCACCCAUGUUAGGAUAUGCUAUGGAAAAUAAAAAAUAAACAUAGCAGAAGGAACAAAAA”, the “apparent Kd” value runs as follows: under setting [3], 43.4 nM; under setting [4], 48.9 nM.

Turning to “GUAGCAUACCGAGGAUAUUCAUACCGGAAACGGACAUGAGGAUCACCCAUGUUGCGAAAGCAUUGGGAGAAGGCGGAAUGCUAC”, the “apparent Kd” value runs as follows: under setting [1], 919 nM; under setting [2], 55.8 nM.

Regarding “AGCCCUAAUGUCAGGAUAUGCAUCCUUAAUGGACGGCAGAAGGGACAUGAGGAUCACCCAUGUAAAUAGAAAUU”, the “apparent Kd” value runs as follows: under setting [3], 34.8 nM; under setting [4], 146 nM.

Take “UGAAAUCAUGUAGGAUAUGCAUGGCGAAGCUACGCAGAAGGACAUGAGGAUCACCCAUGUUCUAGCUACCGGAUACGGUGGCAA”: the “apparent Kd” value reads like this: under setting [3], 23.1 nM; under setting [4], 116 nM.

As for “UAUUGACAAGGAUAUUUGCGUAGUAACAUGAGGAUCACCCAUGUGAUACUAUGGAGCUCGAAAGAAGGUGUGCGAG”, the “apparent Kd” value is, setting by setting: under setting [3], 20.5 nM; under setting [4], 22.8 nM.

Turning to “GGUUGACAUAGUCAUCCUUAACGAACAUGAGGAUCACCCAUGUAGGAUAUGCUACUCAAAGAGUAGCAGAAGGGCGUGUGUCUU”, the “apparent Kd” value runs as follows: under setting [3], 28.3 nM; under setting [4], 36.1 nM.

For the sequence “CGUUGUAACGCAGGAUAUCCAAAGCUUUUUGCAGGAGAAGGGUGUUACAUGAGGAUCACCCAUGUGAAGGCCCGCAUUCCUCAU”, the “apparent Kd” value by setting is: under setting [3], 5.57 nM; under setting [4], 6.41 nM.

With “GCUUGUGUUGAGGAUAUGCGCCGGCUCGCUGGCGCAGAAGGCGGCACAUGAGGAUCACCCAUGUCAGUUCGCGC”, the “apparent Kd” value was determined as 19 nM under setting [3] and 157 nM under setting [4].

In the case of “CCCUCACAUGAGGAUCACCCAUGUCAGGAUAUUCGGCGGUCAAUUGACCGCCUUAAAGGAAGAAGGGACGUAAA”, the “apparent Kd” value was found to be 12.7 nM under setting [3] and 18.9 nM under setting [4].

Take “AAGGGACAUGAGGAUCACCCAUGUGAGGAUAUAUAAAUGUACCCGAUGGGAGUACACAAUAGAAGGCGCGGCUA”: the “apparent Kd” value reads like this: under setting [3], 40.7 nM; under setting [4], 32.8 nM.

As for “UACUUCCGAGGAUAUACAUGAGGAUCACCCAUGUGCUUCAGCAUCGAAAGAUGCAUGGGUAGAAGGCGGUAGUU”, the “apparent Kd” value reads like this: under setting [3], 44.6 nM; under setting [4], 50.4 nM.

“AUGCGACAUGAGGAUCACCCAUGUGAGGAUAUGGCCUGUUUGGCGUGUGCUGGCUCUGUCAGAAGGCGCGUGGG”: the “apparent Kd” value came out at 103 nM under setting [3] and 270 nM under setting [4].

In the case of “AAAAAACAUGAGGAUCACCCAUGUGAGGAUAUCGAAAAGUCAAAGAAAAAGACGAAAACGAGAAGGCGCAAAAA”, the “apparent Kd” value was determined as 49.6 nM under setting [3] and 45.5 nM under setting [4].

Consider “GUAAAUCAUGUAGGAUAUGCAUGGCGAAGCUACGCAGAAGGACAUGAGGAUCACCCAUGUCUGUCCGUCUGGAUACAGACGGAC”, for which the “apparent Kd” value under setting [3] was 24.6 nM and the “apparent Kd” value under setting [4] is 195 nM.

For “GAAUUCGCAUGAGGAUAUGCACUCAUUUCAUGUGCAGAAGGUAUAUCAUUAGACAUGAGGAUCACCCAUGUAUUGGUCAAUAAC”, the “apparent Kd” value reads like this: under setting [1], 17.8 nM; under setting [2], 14.8 nM.

Take “AAUCUGUAGCAGAAGGUCAUUUUUAUAAAUAAGCUGGUGACAUGAGGAUCACCCAUGUAAAGGUUGAAGGAUAUGCAUUCUAUU”: the “apparent Kd” value under setting [3] worked out at 90.5 nM and the “apparent Kd” value under setting [4] was 343 nM.

Regarding “UUACUCAUGUAAGGAUAUGCAGCCGUUUCGGUUGCAGAAGGUACUAUAAUACAUGAGGAUCACCCAUGUCUUUUUAAUUUUUAC”, the “apparent Kd” value under setting [1] is 67.9 nM and the “apparent Kd” value under setting [2] is 31.2 nM.

Take “UGGUACAUGGGAGGAUAUCCUCAAGAGACAUGAGGAUCACCCAUGUAUUAUAUGCCUCAUGGCAUGGAGAAGGCCCAUGUACCU”: the “apparent Kd” value reads like this: under setting [1], 179 nM; under setting [2], 153 nM.

“CAAAGUGGAGGAUAUACAUGAGGAUCACCCAUGUAAGGACAAUAAAUAAGAAGAAGAAGUAGAAGGCCACUCAA”: the “apparent Kd” value reads like this: under setting [3], 31.1 nM; under setting [4], 41.6 nM.
